Test results as given in ChEMBL document CHEMBL5303300, “EUbOPEN Chemogenomics Library - Multiplex” (2023).
Values joined by “and” are separate entries in the source; they are usually repeats but may differ in a detail not shown here. Equal values may be shown once.

Test system: Fibroblast
Test: Multiplex assay against human fibroblast
Assay type: toxicity, cell-based
Settings: number of replicates 2
Procedure, shortened: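 Cells stained live at seeding with Hoechst33342, BioTracker Green Microtubule Cytoskeleton Dye, MitoTracker Red and Annexin V Alexa Fluor 680 were imaged on a CQ1 microscope at 37°C and 5% CO2 after compound addition. Their classification by CellPathfinder machine-learning gating ran from Hoechst high-intensity objects versus normal cells, to healthy, pyknosed or fragmented nuclei among normal cells, to mitotic or apoptotic among pyknosed cells. Tubulin, mitochondrial-mass and membrane-permeability phenotypes are per cents of healthy-nucleus cells.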

[1] = 12 h, 1 µM, compound concentration 1 uM
[2] = 12 h, 10 µM, compound concentration 10 uM
[3] = 24 h, 1 µM, compound concentration 1 uM
[4] = 24 h, 10 µM, compound concentration 10 uM
[5] = 48 h, 1 µM, compound concentration 1 uM
[6] = 48 h, 10 µM, compound concentration 10 uM

CNc1ncc2cc(-c3ccc(-c4cccc(C)n4)cc3Cl)c(=O)n(C[C@H]3OC[C@H](N)CO3)c2n1
Population Apoptotic (%) [1]: 43% and 42%
Population Fragmented Nuclei (%) [1]: 9% and 17%
Population Healthy Nuclei (%) [1]: 51% and 52%
Population Hoechst High Intensity Objects (%) [1]: 0%
Population Membrane Permeable-Phenotype (%) [1]: 10%
Population Mitochondria Different-Phenotype (%) [1]: 0%
Population Mitotic Cells (%) [1]: 56% and 57%
Population Normal (%) [1]: 100%
Population Pyknosed Nuclei (%) [1]: 39% and 30%
Population Tubulin-Different-Phenotype (%) [1]: 21% and 18%
Total Cell Count [1]: 176 and 246
Population Apoptotic (%) [2]: 44% and 35%
Population Fragmented Nuclei (%) [2]: 22% and 26%
Population Healthy Nuclei (%) [2]: 26% and 28%
Population Hoechst High Intensity Objects (%) [2]: 1% and 7%
Population Membrane Permeable-Phenotype (%) [2]: 23% and 16%
Population Mitochondria Different-Phenotype (%) [2]: 0%
Population Mitotic Cells (%) [2]: 55% and 64%
Population Normal (%) [2]: 98% and 92%
Population Pyknosed Nuclei (%) [2]: 50% and 45%
Population Tubulin-Different-Phenotype (%) [2]: 55% and 51%
Total Cell Count [2]: 227 and 323
Population Apoptotic (%) [3]: 41% and 67%
Population Fragmented Nuclei (%) [3]: 14% and 21%
Population Healthy Nuclei (%) [3]: 56%
Population Hoechst High Intensity Objects (%) [3]: 0%
Population Membrane Permeable-Phenotype (%) [3]: 25% and 13%
Population Mitochondria Different-Phenotype (%) [3]: 0%
Population Mitotic Cells (%) [3]: 58% and 32%
Population Normal (%) [3]: 100% and 99%
Population Pyknosed Nuclei (%) [3]: 28% and 21%
Population Tubulin-Different-Phenotype (%) [3]: 29% and 15%
Total Cell Count [3]: 179 and 248
Population Apoptotic (%) [4]: 45% and 65%
Population Fragmented Nuclei (%) [4]: 27% and 23%
Population Healthy Nuclei (%) [4]: 34% and 36%
Population Hoechst High Intensity Objects (%) [4]: 7% and 4%
Population Membrane Permeable-Phenotype (%) [4]: 31% and 34%
Population Mitochondria Different-Phenotype (%) [4]: 5% and 4%
Population Mitotic Cells (%) [4]: 54% and 34%
Population Normal (%) [4]: 92% and 95%
Population Pyknosed Nuclei (%) [4]: 38% and 39%
Population Tubulin-Different-Phenotype (%) [4]: 37% and 59%
Total Cell Count [4]: 304 and 248
Population Apoptotic (%) [5]: 61% and 86%
Population Fragmented Nuclei (%) [5]: 22% and 24%
Population Healthy Nuclei (%) [5]: 64% and 66%
Population Hoechst High Intensity Objects (%) [5]: 0%
Population Membrane Permeable-Phenotype (%) [5]: 36% and 19%
Population Mitochondria Different-Phenotype (%) [5]: 0%
Population Mitotic Cells (%) [5]: 38% and 13%
Population Normal (%) [5]: 100%
Population Pyknosed Nuclei (%) [5]: 12% and 9%
Population Tubulin-Different-Phenotype (%) [5]: 39% and 19%
Total Cell Count [5]: 171 and 237
Population Apoptotic (%) [6]: 42% and 24%
Population Fragmented Nuclei (%) [6]: 19% and 28%
Population Healthy Nuclei (%) [6]: 57% and 51%
Population Hoechst High Intensity Objects (%) [6]: 9% and 11%
Population Membrane Permeable-Phenotype (%) [6]: 40% and 39%
Population Mitochondria Different-Phenotype (%) [6]: 2% and 1%
Population Mitotic Cells (%) [6]: 57% and 75%
Population Normal (%) [6]: 90% and 88%
Population Pyknosed Nuclei (%) [6]: 23% and 20%
Population Tubulin-Different-Phenotype (%) [6]: 33% and 29%
Total Cell Count [6]: 268 and 338

CS(=O)(=O)c1ccc(C(=O)Nc2ccc(F)c(COc3ccc(Br)cc3CNCCO)c2)c(Cl)c1.O=CO
Population Apoptotic (%) [1]: 41% and 39%
Population Healthy Nuclei (%) [1]: 69% and 66%
Population Mitotic Cells (%) [1]: 58% and 60%
Total Cell Count [1]: 178 and 232
Population Apoptotic (%) [2]: 50% and 51%
Population Healthy Nuclei (%) [2]: 49%
Population Mitotic Cells (%) [2]: 50% and 48%
Population Pyknosed Nuclei (%) [2]: 35% and 30%
Total Cell Count [2]: 220 and 252
Population Apoptotic (%) [3]: 63% and 46%
Population Healthy Nuclei (%) [3]: 68% and 56%
Population Mitotic Cells (%) [3]: 36% and 53%
Total Cell Count [3]: 202 and 243
Population Apoptotic (%) [4]: 68% and 73%
Population Healthy Nuclei (%) [4]: 54% and 56%
Population Mitotic Cells (%) [4]: 31% and 26%
Population Pyknosed Nuclei (%) [4]: 27% and 22%
Total Cell Count [4]: 219 and 283
Population Apoptotic (%) [5]: 54% and 68%
Population Healthy Nuclei (%) [5]: 71% and 72%
Population Mitotic Cells (%) [5]: 45% and 31%
Total Cell Count [5]: 202 and 207
Population Apoptotic (%) [6]: 88% and 77%
Population Healthy Nuclei (%) [6]: 63% and 61%
Population Mitotic Cells (%) [6]: 11% and 22%
Population Pyknosed Nuclei (%) [6]: 22%
Total Cell Count [6]: 200 and 244

CNS(=O)(=O)c1ccc(N(C)C)c(Nc2ncnc3cc(OC)c(OC)cc23)c1
Population Apoptotic (%) [1]: 40% and 34%
Population Fragmented Nuclei (%) [1]: 11% and 10%
Population Healthy Nuclei (%) [1]: 55% and 63%
Population Hoechst High Intensity Objects (%) [1]: 0%
Population Membrane Permeable-Phenotype (%) [1]: 4% and 6%
Population Mitochondria Different-Phenotype (%) [1]: 0%
Population Mitotic Cells (%) [1]: 60% and 65%
Population Normal (%) [1]: 100%
Population Pyknosed Nuclei (%) [1]: 33% and 26%
Population Tubulin-Different-Phenotype (%) [1]: 9% and 6%
Total Cell Count [1]: 136 and 169
Population Apoptotic (%) [2]: 41% and 28%
Population Fragmented Nuclei (%) [2]: 13% and 8%
Population Healthy Nuclei (%) [2]: 61% and 67%
Population Hoechst High Intensity Objects (%) [2]: 0%
Population Membrane Permeable-Phenotype (%) [2]: 4% and 6%
Population Mitochondria Different-Phenotype (%) [2]: 1%
Population Mitotic Cells (%) [2]: 58% and 71%
Population Normal (%) [2]: 99% and 100%
Population Pyknosed Nuclei (%) [2]: 24% and 23%
Population Tubulin-Different-Phenotype (%) [2]: 22% and 16%
Total Cell Count [2]: 206 and 246
Population Apoptotic (%) [3]: 37% and 46%
Population Fragmented Nuclei (%) [3]: 11% and 13%
Population Healthy Nuclei (%) [3]: 54% and 60%
Population Hoechst High Intensity Objects (%) [3]: 0%
Population Membrane Permeable-Phenotype (%) [3]: 2% and 8%
Population Mitochondria Different-Phenotype (%) [3]: 0% and 2%
Population Mitotic Cells (%) [3]: 62% and 53%
Population Normal (%) [3]: 99%
Population Pyknosed Nuclei (%) [3]: 33% and 25%
Population Tubulin-Different-Phenotype (%) [3]: 8% and 10%
Total Cell Count [3]: 136 and 162
Population Apoptotic (%) [4]: 56% and 43%
Population Fragmented Nuclei (%) [4]: 11% and 10%
Population Healthy Nuclei (%) [4]: 66% and 71%
Population Hoechst High Intensity Objects (%) [4]: 0%
Population Membrane Permeable-Phenotype (%) [4]: 7% and 2%
Population Mitochondria Different-Phenotype (%) [4]: 2%
Population Mitotic Cells (%) [4]: 43% and 56%
Population Normal (%) [4]: 100% and 99%
Population Pyknosed Nuclei (%) [4]: 22% and 17%
Population Tubulin-Different-Phenotype (%) [4]: 20% and 12%
Total Cell Count [4]: 207 and 220
Population Apoptotic (%) [5]: 53% and 68%
Population Fragmented Nuclei (%) [5]: 20% and 18%
Population Healthy Nuclei (%) [5]: 59% and 65%
Population Hoechst High Intensity Objects (%) [5]: 0%
Population Membrane Permeable-Phenotype (%) [5]: 10% and 7%
Population Mitochondria Different-Phenotype (%) [5]: 1%
Population Mitotic Cells (%) [5]: 46% and 31%
Population Normal (%) [5]: 99% and 100%
Population Pyknosed Nuclei (%) [5]: 19% and 15%
Population Tubulin-Different-Phenotype (%) [5]: 15% and 8%
Total Cell Count [5]: 154 and 185
Population Apoptotic (%) [6]: 62% and 75%
Population Fragmented Nuclei (%) [6]: 17% and 14%
Population Healthy Nuclei (%) [6]: 68% and 78%
Population Hoechst High Intensity Objects (%) [6]: 0%
Population Membrane Permeable-Phenotype (%) [6]: 6% and 3%
Population Mitochondria Different-Phenotype (%) [6]: 2% and 3%
Population Mitotic Cells (%) [6]: 37% and 25%
Population Normal (%) [6]: 99% and 100%
Population Pyknosed Nuclei (%) [6]: 14% and 7%
Population Tubulin-Different-Phenotype (%) [6]: 12% and 11%
Total Cell Count [6]: 193 and 207
